{
  "source": "ChEMBL document CHEMBL5724801",
  "about": "“EUbOPEN Chemogenomics Library - Multiplex” (2024)",
  "tested_on": "U2OS",
  "test": "Multiplex assay against U2OS",
  "assay_type": "toxicity, cell-based",
  "settings": "human",
  "procedure,_shortened": "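Live cells were stained at seeding with Hoechst33342, BioTracker Green Microtubule Cytoskeleton Dye, MitoTracker Red and Annexin V Alexa Fluor 680, then imaged on a CQ1 microscope at 37°C and 5% CO2 after compound addition. CellPathfinder machine-learning gating split cells into Hoechst high-intensity objects or normal cells. Normal cells were split into healthy, pyknosed or fragmented nuclei, and pyknosed cells into mitotic or apoptotic. Tubulin, mitochondrial-mass and membrane-permeability phenotypes are per cents of healthy-nucleus cells.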",
  "key": {"[1]": {"settings": "12 h, 1 µM, compound concentration 1 uM"}, "[2]": {"settings": "12 h, 10 µM, compound concentration 10 uM"}, "[3]": {"settings": "24 h, 1 µM, compound concentration 1 uM"}, "[4]": {"settings": "24 h, 10 µM, compound concentration 10 uM"}, "[5]": {"settings": "48 h, 1 µM, compound concentration 1 uM"}, "[6]": {"settings": "48 h, 10 µM, compound concentration 10 uM"}},
  "note": "“And” between values parts separate entries of the source, which are not always exact repeats. Equal entries are not always repeated.",
  "data": [
    {"smiles": "O=C(NCc1cccc(O)c1)Nc1nc(-c2ccncc2)cs1", "values": [
      {"measurement": "Population Apoptotic (%)", "setting": "[1]", "value": "37.74% and 30.77%"},
      {"measurement": "Population Fragmented Nuclei (%)", "setting": "[1]", "value": "4.64% and 3.9%"},
      {"measurement": "Population Healthy Nuclei (%)", "setting": "[1]", "value": "83.06% and 79.22%"},
      {"measurement": "Population Hoechst High Intensity Objects (%)", "setting": "[1]", "value": "0% and 0.65%"},
      {"measurement": "Population Membrane Permeable-Phenotype (%)", "setting": "[1]", "value": "0.84% and 1.64%"},
      {"measurement": "Population Mitochondria Different-Phenotype (%)", "setting": "[1]", "value": "0.28% and 9.02%"},
      {"measurement": "Population Mitotic Cells (%)", "setting": "[1]", "value": "62.26% and 69.23%"},
      {"measurement": "Population Normal (%)", "setting": "[1]", "value": "100% and 99.35%"},
      {"measurement": "Population Pyknosed Nuclei (%)", "setting": "[1]", "value": "12.3% and 16.88%"},
      {"measurement": "Population Tubulin-Different-Phenotype (%)", "setting": "[1]", "value": "1.96% and 0%"},
      {"measurement": "Total Cell Count", "setting": "[1]", "value": "431 and 155"},
      {"measurement": "Population Apoptotic (%)", "setting": "[2]", "value": "52.63% and 52.17%"},
      {"measurement": "Population Fragmented Nuclei (%)", "setting": "[2]", "value": "2.65% and 6.96%"},
      {"measurement": "Population Healthy Nuclei (%)", "setting": "[2]", "value": "82.23% and 73.04%"},
      {"measurement": "Population Hoechst High Intensity Objects (%)", "setting": "[2]", "value": "0.26% and 0%"},
      {"measurement": "Population Membrane Permeable-Phenotype (%)", "setting": "[2]", "value": "1.61% and 4.76%"},
      {"measurement": "Population Mitotic Cells (%)", "setting": "[2]", "value": "47.37% and 47.83%"},
      {"measurement": "Population Normal (%)", "setting": "[2]", "value": "99.74% and 100%"},
      {"measurement": "Population Pyknosed Nuclei (%)", "setting": "[2]", "value": "15.12% and 20%"},
      {"measurement": "Population Tubulin-Different-Phenotype (%)", "setting": "[2]", "value": "2.9% and 0%"},
      {"measurement": "Population Apoptotic (%)", "setting": "[3]", "value": "47.5% and 43.18%"},
      {"measurement": "Population Fragmented Nuclei (%)", "setting": "[3]", "value": "2.77% and 4.12%"},
      {"measurement": "Population Healthy Nuclei (%)", "setting": "[3]", "value": "82.47% and 73.2%"},
      {"measurement": "Population Hoechst High Intensity Objects (%)", "setting": "[3]", "value": 0, "unit": "%"},
      {"measurement": "Population Membrane Permeable-Phenotype (%)", "setting": "[3]", "value": "1.12% and 3.52%"},
      {"measurement": "Population Mitochondria Different-Phenotype (%)", "setting": "[3]", "value": "0% and 5.63%"},
      {"measurement": "Population Mitotic Cells (%)", "setting": "[3]", "value": "52.5% and 56.82%"},
      {"measurement": "Population Normal (%)", "setting": "[3]", "value": 100, "unit": "%"},
      {"measurement": "Population Pyknosed Nuclei (%)", "setting": "[3]", "value": "14.76% and 22.68%"},
      {"measurement": "Population Tubulin-Different-Phenotype (%)", "setting": "[3]", "value": "0.67% and 0%"},
      {"measurement": "Total Cell Count", "setting": "[3]", "value": "542 and 194"},
      {"measurement": "Population Apoptotic (%)", "setting": "[4]", "value": "44.26% and 50%"},
      {"measurement": "Population Fragmented Nuclei (%)", "setting": "[4]", "value": "3.67% and 6.77%"},
      {"measurement": "Population Healthy Nuclei (%)", "setting": "[4]", "value": "83.15% and 67.67%"},
      {"measurement": "Population Hoechst High Intensity Objects (%)", "setting": "[4]", "value": 0, "unit": "%"},
      {"measurement": "Population Membrane Permeable-Phenotype (%)", "setting": "[4]", "value": "1.82% and 5.56%"},
      {"measurement": "Population Mitotic Cells (%)", "setting": "[4]", "value": "55.74% and 50%"},
      {"measurement": "Population Normal (%)", "setting": "[4]", "value": 100, "unit": "%"},
      {"measurement": "Population Pyknosed Nuclei (%)", "setting": "[4]", "value": "13.17% and 25.56%"},
      {"measurement": "Population Tubulin-Different-Phenotype (%)", "setting": "[4]", "value": "1.82% and 1.11%"},
      {"measurement": "Population Apoptotic (%)", "setting": "[5]", "value": "50.98% and 51.79%"},
      {"measurement": "Population Fragmented Nuclei (%)", "setting": "[5]", "value": "4.55% and 3.91%"},
      {"measurement": "Population Healthy Nuclei (%)", "setting": "[5]", "value": "84.92% and 77.85%"},
      {"measurement": "Population Hoechst High Intensity Objects (%)", "setting": "[5]", "value": "0.1% and 0%"},
      {"measurement": "Population Membrane Permeable-Phenotype (%)", "setting": "[5]", "value": "0.12% and 2.09%"},
      {"measurement": "Population Mitochondria Different-Phenotype (%)", "setting": "[5]", "value": "0% and 3.35%"},
      {"measurement": "Population Mitotic Cells (%)", "setting": "[5]", "value": "49.02% and 48.21%"},
      {"measurement": "Population Normal (%)", "setting": "[5]", "value": "99.9% and 100%"},
      {"measurement": "Population Pyknosed Nuclei (%)", "setting": "[5]", "value": "10.54% and 18.24%"},
      {"measurement": "Population Tubulin-Different-Phenotype (%)", "setting": "[5]", "value": "1.22% and 1.26%"},
      {"measurement": "Population Apoptotic (%)", "setting": "[6]", "value": "60.92% and 61.11%"},
      {"measurement": "Population Fragmented Nuclei (%)", "setting": "[6]", "value": "2.84% and 9.2%"},
      {"measurement": "Population Healthy Nuclei (%)", "setting": "[6]", "value": "84.18% and 68.71%"},
      {"measurement": "Population Hoechst High Intensity Objects (%)", "setting": "[6]", "value": 0, "unit": "%"},
      {"measurement": "Population Membrane Permeable-Phenotype (%)", "setting": "[6]", "value": "1.6% and 6.25%"},
      {"measurement": "Population Mitochondria Different-Phenotype (%)", "setting": "[6]", "value": "0% and 18.75%"},
      {"measurement": "Population Mitotic Cells (%)", "setting": "[6]", "value": "39.08% and 38.89%"},
      {"measurement": "Population Normal (%)", "setting": "[6]", "value": 100, "unit": "%"},
      {"measurement": "Population Pyknosed Nuclei (%)", "setting": "[6]", "value": "12.99% and 22.09%"},
      {"measurement": "Population Tubulin-Different-Phenotype (%)", "setting": "[6]", "value": "1.24% and 0.89%"}
    ]}
  ]
}
